# Laboratory results taken from BindingDB's records for doi:10.1021/jm020334u (Roche Discovery Welwyn, 2003).
# Target: Polymerase acidic protein (Influenza A virus (strain A/Puerto Rico/8/1934 H1N1), UniProt P03433)
# Test: Inhibitory concentration against cap-dependent endonuclease activity of influenza virus RNP
# Procedure, shortened: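 Gel-based cap-dependent endonuclease assay. 1 nM influenza RNP was incubated with 0.1 nM cap-labeled 20-mer G20 RNA in 50 mM Tris-HCl pH 8 with 1 mM MgCl₂, 20 mM KCl, 1 U/μL RNase inhibitor and 0.3% Triton X-100, for 5 min at 31 °C. Cleavage products were resolved on polyacrylamide gels and quantified by phosphorimager. IC50 came from dose–response curves.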
row,SMILES,IC50
1,"CC(C)C=c1[nH]c(=Cc2ccc(F)cc2)c(=O)[nH]c1=O [3-(4-fluorobenzylidene)-5-isobutylpyrazine-2,6(1H,3H)-dione]",> 365 µM
2,"COCOn1c(=O)c(=CC(C)C)[nH]c(=CC(C)C)c1=O [(3Z)-5-isobutyl-1-(methoxymethoxy)-3-(2-methylpropylidene)pyrazine-2,6(1H,3H)-dione]",> 355 µM
